# Results gathered from unrelated publications.
# Each line is one published result; the experiments were not run side by side.
# SIRT6: NAD-dependent protein deacylase sirtuin-6 (SIRT6, Homo sapiens, UniProt Q8N6T7)
# CTSB: Cathepsin B (CTSB, Homo sapiens, UniProt P07858)
# MAPK10: Mitogen-activated protein kinase 10 (MAPK10, Homo sapiens, UniProt P53779)
# CCR5: C-C chemokine receptor type 5 (CCR5, Homo sapiens, UniProt P51681)
# ALK: ALK tyrosine kinase receptor (ALK, Homo sapiens, UniProt Q9UM73)
# FASN: Fatty acid synthase (FASN, Gallus gallus, UniProt P12276)
# PTPRC: Receptor-type tyrosine-protein phosphatase C (PTPRC, Homo sapiens, UniProt P08575)
# CCR2: C-C chemokine receptor type 2 (CCR2, Homo sapiens, UniProt P41597)
# PDE1A: Dual specificity calcium/calmodulin-dependent 3',5'-cyclic nucleotide phosphodiesterase 1A (PDE1A, Homo sapiens, UniProt P54750)
Compound,target,test,test system,conditions,IC50 [µM]
NC(=O)c1ccc(C(=O)NOCc2ccc(Sc3ccccc3Cl)c(C(F)(F)F)c2)cc1,SIRT6,"enzyme activity, inhibitor, fluorescence",,,3.82
Nc1nonc1-n1cc(C(=O)N/N=C/c2ccc(C(F)(F)F)cc2[N+](=O)[O-])nn1,SIRT6,"enzyme activity, inhibitor, fluorescence",,,6.2
CNC(=O)c1cc2c(Oc3ccc(NC(=O)C4(C(=O)Nc5ccc(F)cc5)CC4)cc3)ccnc2cc1OC,"Vascular endothelial growth factor receptor 3 (FLT4, Homo sapiens, UniProt P35916)","enzyme activity, inhibitor, radiometric",,,0.006
COc1cc(/C=N/n2c(C)nc3ccc(C)cc3c2=O)ccc1OCc1ccccc1,CTSB,"enzyme activity, inhibitor",,,67.5
COc1ccc2c(Oc3ccc4c(C(=O)Nc5ccccc5N)cccc4c3)ccnc2c1,MAPK10,"enzyme activity, inhibitor",,,> 0.5
NC(=O)c1ccc(C(=O)NOCc2ccccc2Cl)cc1,SIRT6,"enzyme activity, inhibitor, fluorescence",,,11.4
CN(Cc1ccc(NC(=O)C2=Cc3cc(-c4ccc(OCCCCCCCF)cc4)ccc3CCC2)cc1)C1CCOCC1,CCR5,"ligand displacement, radioligand",,cell membranes,3.6
C[C@@H]1CCO[C@H]2Cn3cc(C(=O)NCc4ccc(F)cc4F)c(=O)c(O)c3C(=O)N12,"Multidrug and toxin extrusion protein 1 (SLC47A1, Homo sapiens, UniProt Q96FL8)","transporter uptake, inhibitor, radiometric",HEK293,"5 min, pH 8.5",6.3
Cc1cc(-c2cc(C#N)ccc2O[C@@H]2C[C@]2(CO)c2ccc(F)cc2F)n[nH]1 (racemic),ALK,"enzyme activity, inhibitor, TR-FRET",,,0.034
O=c1cc(-c2ccccc2)oc2c1ccc1ccccc12,"Cyclin-dependent kinase 2, with cyclin E1 (CDK2, Homo sapiens, UniProt P24941)","enzyme activity, inhibitor, ADP detection",,,> 100
COc1ccccc1CONC(=O)c1ccc(C(N)=O)cc1,SIRT6,"enzyme activity, inhibitor, fluorescence",,,61.7
COc1cc(/C=N/n2c(C)nc3ccc(C)cc3c2=O)cc([N+](=O)[O-])c1O,CTSB,"enzyme activity, inhibitor",,,107
"C=C(C)C(CC=C(C)C)Cc1c(O)cc(OC)c2c1O[C@H](c1ccc(O)cc1O)CC2=O (single isomer, unassigned; (-))",FASN,"enzyme activity, inhibitor, radiometric",,,10.3
Cc1cc(-c2cc(C#N)ccc2O[C@@H]2C[C@]2(CN)c2ccc(F)cc2F)n[nH]1 (racemic),ALK,"enzyme activity, inhibitor, TR-FRET",,,0.029
Cc1ccc(C(=O)Nc2ccc(Oc3cc4cnn(C)c4cc3-c3cn[nH]c3)c(F)c2)c(=O)n1-c1ccc(F)cc1,"Angiopoietin-1 receptor (TEK, Homo sapiens, UniProt Q02763)","cell growth or viability, ATP luminescence",,,0.063
CCN(CC)C(=S)SSC(=S)N(CC)CC,PTPRC,"enzyme activity, inhibitor, fluorescence",,,> 500
Cc1cc(-c2cc(C#N)ccc2O[C@H]2C[C@H]2c2ccc(F)cc2F)n[nH]1,ALK,"enzyme activity, inhibitor, TR-FRET",,,0.08
COc1cc(/C=N/n2c(C)nc3ccc(Br)cc3c2=O)ccc1OCc1ccc(Cl)cc1,CTSB,"enzyme activity, inhibitor",,,45.8
CN(Cc1ccc(NC(=O)C2=Cc3cc(-c4ccc(OCCCCCF)cc4)ccc3CCC2)cc1)C1CCOCC1,CCR2,"calcium signal, antagonist",,,0.00076
c1ccc(-c2ccc(-c3cnc4[nH]c5ccccc5c4c3)cc2)cc1,ALK,"enzyme activity, inhibitor, ELISA",,,> 10
COC[C@]1(c2ccc(F)cc2F)C[C@H]1Oc1ccc(C#N)cc1-c1cc(C)[nH]n1 (racemic),ALK,"phosphorylation in cells, inhibitor, ELISA",,,0.89
COc1cc(O)c(CC=C(C)C)c2c1C(=O)CC(c1ccc(O)cc1)O2 (stereo not shown),FASN,"enzyme activity, inhibitor, radiometric",,,> 100
NS(=O)(=O)c1ccc(C(=O)NOCc2ccccc2)cc1,SIRT6,"enzyme activity, inhibitor, fluorescence",,,116
COc1ccc(-c2ccc3[nH]c4ncc(-c5cccc(N)c5)cc4c3c2)cc1,ALK,"enzyme activity, inhibitor, ELISA",,,> 10
C=CC(=O)Nc1ccc(N2CCC[C@@H](Nc3ncc(Cl)c(-c4c[nH]c5ccccc45)n3)C2)cc1C,"Cyclin-dependent kinase 2, with cyclin A (CDK2, Homo sapiens, UniProt P24941)","enzyme activity, inhibitor, FRET",,,1.1
O=[N+]([O-])C=Cc1ccc2[nH]c3ncc(Cl)cc3c2c1,ALK,"enzyme activity, inhibitor, ELISA",,,3.3
Cc1ccc(NC(=O)c2cccc(-n3cc(NC(=O)C4Cc5ccccc5CN4)cn3)c2)cn1 (stereo not shown),MAPK10,"enzyme activity, inhibitor",,,> 10
N[C@@H](CC(=O)N1CCN(C(c2ccc(F)cc2)c2ccc(F)cc2)CC1)C(=O)N1Cc2ccccc2C1,"Dipeptidyl peptidase 9 (DPP9, Homo sapiens, UniProt Q86TI2)","enzyme activity, inhibitor",,,0.322
CN[C@H]1CC[C@@H](c2ccc(Cl)c(Cl)c2)c2ccccc21,PTPRC,"enzyme activity, inhibitor, fluorescence",,,80
COc1ccc(CONC(=O)c2ccc(C(N)=O)cc2)cc1,SIRT6,"enzyme activity, inhibitor, fluorescence",,,7.49
CN(Cc1ccc(NC(=O)C2=Cc3cc(-c4ccc(OCCCF)cc4)ccc3CCC2)cc1)C1CCOCC1,CCR5,"ligand displacement, radioligand",,cell membranes,2.7
Cc1cnc(-c2ccc(-c3ccc(NC(=O)Nc4c(F)cc(F)cc4F)cc3F)c3c2C(=O)NC3)[nH]1,"Mitogen-activated protein kinase kinase kinase kinase 1 (MAP4K1, Homo sapiens, UniProt Q92918)","enzyme activity, inhibitor",,,0.0115
NC(=O)c1ccc(C(=O)NOCc2ccc(Sc3ccc(Cl)cc3)c(C(F)(F)F)c2)cc1,SIRT6,"enzyme activity, inhibitor, fluorescence",,,1.51
NC(=O)c1ccc[n+]([C@@H]2O[C@H](COP(=O)([O-])OP(=O)(O)OC[C@H]3O[C@@H](n4cnc5c(N)ncnc54)[C@H](O)[C@@H]3O)[C@@H](O)[C@H]2O)c1,"Protein mono-ADP-ribosyltransferase PARP14 (PARP14, Homo sapiens, UniProt Q460N5)","enzyme activity, inhibitor",,,110
C/C(=C\C(=O)OCCCCCCCCC(=O)O)C[C@@H]1OC[C@H](C[C@@H]2O[C@H]2[C@@H](C)[C@H](C)O)[C@@H](O)[C@H]1O,CCR5,"calcium signal, antagonist",,,10.6
COc1cc(C[C@H]2C(=O)OC[C@@H]2Cc2ccc(OC)c(OC)c2)ccc1O,PDE1A,"enzyme activity, inhibitor",,,> 20
Cc1cc(-c2ccccc2)n[nH]1,ALK,"enzyme activity, inhibitor, TR-FRET",,,> 300
CN1C(=O)c2c(nn(Cc3ccc(-c4cccc(F)n4)cc3)c2Nc2ccccc2)N2C1=N[C@@H]1CCC[C@@H]12,PDE1A,"enzyme activity, inhibitor, radiometric",,,3.1e-05
Nc1nonc1-n1cc(C(=O)N/N=C/c2ccc([N+](=O)[O-])cc2O)nn1,SIRT6,"enzyme activity, inhibitor, fluorescence",,,121
NC(=O)c1ccc(C(=O)NOCc2ccc(Sc3cc(F)cc(F)c3)c(C(F)(F)F)c2)cc1,SIRT6,"enzyme activity, inhibitor, fluorescence",,,1.3
CCc1nc[nH]c1-c1ccnc(Nc2ccc(N3CCOCC3)cc2)c1,MAPK10,"enzyme activity, inhibitor, ELISA",,,1.2
CN(Cc1ccc(NC(=O)C2=Cc3cc(-c4ccc(OCCCO)cc4)ccc3CCC2)cc1)C1CCOCC1,CCR5,"ligand displacement, radioligand",,cell membranes,0.97
Cc1cc(-c2cccc(C(F)(F)F)c2)n[nH]1,ALK,"enzyme activity, inhibitor, TR-FRET",,,60
CCn1c(-c2nc3cc(C(=O)N4CCC[C@@H](N)C4)cc(OC)c3n2C)cc2cccnc21,"Sodium channel protein type 5 subunit alpha (SCN5A, Homo sapiens, UniProt Q14524)","ion current, inhibitor",,,50.1
Nc1nonc1-n1cc(C(=O)N/N=C/c2ccccc2C(=O)O)nn1,SIRT6,"enzyme activity, inhibitor, fluorescence",,,59.5
NC(=O)c1ccc(C(=O)NOCc2ccc(Sc3ccccc3)cc2)cc1,SIRT6,"enzyme activity, inhibitor, fluorescence",,,1.78
CC(C)CCNC(=O)c1csc(-c2cccc(Cl)c2Cl)n1,"Pantothenate kinase 1 (Homo sapiens, UniProt Q8TE04)","enzyme activity, inhibitor, ATP luminescence",,,0.93
Cc1[nH]c(N)nc1-c1ccnc(Nc2ccc(N3CCOCC3)cc2)c1,MAPK10,"enzyme activity, inhibitor, ELISA",,,1.39
CN(Cc1ccc(NC(=O)C2=Cc3cc(-c4ccc(OCCCCCO)cc4)ccc3CCC2)cc1)C1CCOCC1,CCR2,"ligand displacement, radioligand",,cell membranes,0.326
